This note sets out measurements from ChEMBL document CHEMBL5712092, “NeuroD1 Dictates Tumor Cell Differentiation in Medulloblastoma” (Cell Rep, 2020).

SMILES strings stand for the structures. Activity calls are given as the source filed them. No cut-off for these calls is given here.

The term IC50 denotes the concentration needed to halve the response being measured. The low end stands for greater potency in that assay, the high end for weaker potency in that assay.

The subject of data set [1] is Medulloblastoma cell. The data set is described as follows: Antiproliferative activity in human medulloblastoma cell assessed as decrease in BrdU+ cells at 1 uM after 48 hrs by immunocytochemistry analysis relative to vehicle control. It counts as functional, cell-based. In a few lines:
(§1)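 Cultured MB cells were exposed to inhibitor at 1 μM for 48 h, with DMSO as the vehicle control. Cells were pulsed with BrdU for 2 h, then immunostained for BrdU (proliferation) or p27/Kip1 (differentiation), with DAPI nuclear counterstain. Read-out was the percentage of positive cells.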

Data set [2] has as its system Medulloblastoma cell. Nature of the data set: Induction of cell differentiation activity in human medulloblastoma cell assessed as increase in p27/Kip1+ cells at 1 uM after 48 hrs by immunocytochemistry analysis. It counts as functional, cell-based. In a few lines:
as §1

The test system of data set [3] is Medulloblastoma cell. Nature of the data set: Upregulation in NeuroD1 protein expression in human medulloblastoma cell by Western blot analysis. The data set is classed as functional, cell-based. Background: In western blotting, separated proteins are transferred to a membrane and probed.
Data set [4] deals with Medulloblastoma cell. The data set is described as follows: Antiproliferative activity in Ptch1-deficient mouse medulloblastoma cell after 48 hrs by CCK-8 assay. It counts as functional, cell-based. In a few lines:
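MB cells from tumors of 30-week-old Ptch1+/− mice, dissociated by papain digestion and purified on a 35%/65% Percoll gradient. Cells were treated with a range of inhibitor concentrations for 48 h and viability was read by CCK8 assay. IC50 was taken as the concentration giving 50% inhibition of viability.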

Data set [5] concerns Cerebellar granule neurone. Nature of the data set: Antiproliferative activity in wild-type mouse SmoA1-expressing cerebellar granule neurone cells at P7 at 2 uM for 48h by immunocytochemistry analysis. It counts as functional, cell-based. The gist of the method: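 Cerebellar granule neuron precursors from wild-type pups were infected with SmoA1-GFP lentivirus. 48 h after infection they were treated with inhibitor at 2 μM for 48 h, with DMSO as control. Proliferation was scored as the percentage of EdU+ cells among infected cells by immunostaining.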

For data set [6], the system named is Medulloblastoma cell. Nature of the data set: Antitumor activity in human medulloblastoma cells xenografted in CB17/SCID mouse at 100 mg/kg po, administered once a day. The data set is classed as functional, organism-based.
For data set [7], the system named is Medulloblastoma cell. Nature of the data set: Antitumor activity in human medulloblastoma cells xenografted in CB17/SCID mouse at 50 mg/kg po, administered once a day. The data set is classed as functional, organism-based. (In general: In xenograft studies the graft and the host belong to different species.)
Data set [8] is described as follows: Toxicity in CB17/SCID mouse xenografted with human medulloblastoma cells asessed as body weight loss at 100 mg/kg po, administered once a day. Particulars: in vivo. The data set is classed as organism-based.
Data set [9] can be described thus: Toxicity in CB17/SCID mouse xenografted with human medulloblastoma cells asessed as body weight loss at 50 mg/kg po, administered once a day. The data set is classed as organism-based. Particulars: in vivo.
For data set [10], the system named is Medulloblastoma cell. The data set is described as follows: Antitumor activity in human medulloblastoma cells xenografted in CB17/SCID mouse assessed as decrease in Ki67+ cells at 100 mg/kg po, administered once a day by immunocytochemistry analysis. The data set is classed as functional, organism-based.
The subject of data set [11] is Medulloblastoma cell. The data set is described as follows: Antitumor activity in human medulloblastoma cells xenografted in CB17/SCID mouse assessed as decrease in Ki67+ cells at 50 mg/kg po, administered once a day by immunocytochemistry analysis. The data set is classed as functional, organism-based.
For data set [12], the system named is Medulloblastoma cell. The data set is described as follows: Induction of cell differentiation activity in human medulloblastoma cells xenografted in CB17/SCID mouse assessed as increase in NeuN expression at 100 mg/kg po, administered once a day by immunocytochemistry analysis. The data set is classed as functional, organism-based.
Data set [13] relates to Medulloblastoma cell. The data set is described as follows: Induction of cell differentiation activity in human medulloblastoma cells xenografted in CB17/SCID mouse assessed as increase in NeuN expression at 50 mg/kg po, administered once a day by immunocytochemistry analysis. The data set is classed as functional, organism-based.
The subject of data set [14] is Medulloblastoma cell. Nature of the data set: Increase of apoptosis in human medulloblastoma cells xenografted in CB17/SCID mouse assessed as cleaved caspase-3 expression at 100 mg/kg po, administered once a day by immunocytochemistry analysis. The data set is classed as functional, organism-based.
For data set [15], the system named is Medulloblastoma cell. Nature of the data set: Increase of apoptosis in human medulloblastoma cells xenografted in CB17/SCID mouse assessed as cleaved caspase-3 expression at 50 mg/kg po, administered once a day by immunocytochemistry analysis. It counts as functional, organism-based.
Data set [16] has as its system Medulloblastoma cell. Nature of the data set: Antitumor activity in human medulloblastoma cells xenografted in CB17/SCID mouse assessed as increase in NeuroD1 expression at 100 mg/kg po, administered once a day by Western blot analysis. It counts as functional, organism-based.
A further data set deals with Mus musculus. Nature of the data set: Antitumor activity in human medulloblastoma cells xenografted in CB17/SCID mouse assessed as increase in NeuroD1 expression at 50 mg/kg po, administered once a day by Western blot analysis. The data set is classed as functional, organism-based.

With `CC[C@H](C)n1cc(C)c2c(C(=O)NCc3c(C)cc(C)[nH]c3=O)cc(-c3ccc(N4CCNCC4)nc3)cc21` [GSK2816126], the outcome (with Medulloblastoma cell [1]; in the data set on Medulloblastoma cell [2]; in the data set on Medulloblastoma cell [3]; in [5]; in the data set on Medulloblastoma cell [6]; in the data set with Medulloblastoma cell [7]) was Active. Also, the result in the data set on Medulloblastoma cell [10], in the data set on Medulloblastoma cell [11], with Medulloblastoma cell [12], in the data set with Medulloblastoma cell [13], with Medulloblastoma cell [14] and in the data set on Medulloblastoma cell [15] was Active. Besides, the outcome in the data set on Medulloblastoma cell [16] and in the data set with Mus musculus was Active. Also, in the data set on Medulloblastoma cell [4], the half-maximal inhibitory concentration (IC50) is 4.64 µM. Besides, the Activity result in [8] and in [9] was “Non-Toxic” each time.
Turning to `CCN(c1cc(-c2ccc(CN3CCOCC3)cc2)cc(C(=O)NCc2c(C)cc(C)[nH]c2=O)c1C)C1CCOCC1` [TAZEMETOSTAT], the result (in the data set on Medulloblastoma cell [1]; in the data set on Medulloblastoma cell [2]; in the data set on Medulloblastoma cell [3]; in data set [5]; in the data set with Medulloblastoma cell [6]; in the data set on Medulloblastoma cell [7]) was Active. Also, the outcome in the data set on Medulloblastoma cell [10], in the data set on Medulloblastoma cell [11], in the data set on Medulloblastoma cell [12], with Medulloblastoma cell [13], with Medulloblastoma cell [14] and with Medulloblastoma cell [15] was Active. Also, the result in the data set on Medulloblastoma cell [16] and in the data set with Mus musculus was Active. Also, in the data set on Medulloblastoma cell [4], the concentration for half-maximal inhibition (IC50) was determined as 8.74 µM. The Activity entry in data set [8] and in data set [9] was “Non-Toxic” in each case.
`CCCc1cc(C)[nH]c(=O)c1CNC(=O)c1cc(-c2ccc(N3CCN(C(C)C)CC3)nc2)cc2c1cnn2C(C)C`: the result (in the data set with Medulloblastoma cell [1]; in the data set on Medulloblastoma cell [2]; in the data set on Medulloblastoma cell [3]; in [5]; in the data set with Medulloblastoma cell [6]; in the data set on Medulloblastoma cell [7]) was Active. Further, the result with Medulloblastoma cell [10], in the data set on Medulloblastoma cell [11], in the data set with Medulloblastoma cell [12], in the data set on Medulloblastoma cell [13], with Medulloblastoma cell [14] and in the data set with Medulloblastoma cell [15] was Active. Besides, the result with Medulloblastoma cell [16] and in the data set on Mus musculus was Active. The same compound gave an IC50 in the data set on Medulloblastoma cell [4] of 2.08 µM. Moreover, the Activity entry in data set [8] and in data set [9] was “Non-Toxic” throughout.
